# Measured values as given in ChEMBL document CHEMBL3352301, “Novel sulfonyl(thio)urea derivatives act efficiently both as insulin secretagogues and as insulinomimetic compounds” (Eur J Med Chem, 2014).
# Calls of active or inactive are those of the source. The rule behind the calls is not given here.
# Assays:
# [1] = system: Rattus norvegicus; assay: Antihyperglycemic activity in fasted hyperglycemic Wistar rat assessed as serum glucose level at 10 mg/kg, po measured 15 mins post dose by oral glucose tolerance test (reference value: 177.46 +/- 5.95 mg/dL); format: functional
# In short: (§1)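 Rats fasted at least 16 h (water free) were given glucose 4 g/kg by oral gavage; test compounds 10 mg/kg were gavaged in 0.3% Tween 80. Tail-vein blood was taken before dosing and at 15, 30, 60 and 180 min, then centrifuged. Serum glucose was measured by the glucose oxidase method. Six determinations per group, mean ± S.E.M.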
# [2] = system: Rattus norvegicus; assay: Antihyperglycemic activity in fasted hyperglycemic Wistar rat assessed as serum glucose level at 10 mg/kg, po measured 30 mins post dose by oral glucose tolerance test (reference value: 190.15 +/- 1.77 mg/dL); format: functional; in short: as §1
# [3] = system: Rattus norvegicus; assay: Antihyperglycemic activity in fasted hyperglycemic Wistar rat assessed as serum glucose level at 10 mg/kg, po measured 60 mins post dose by oral glucose tolerance test (reference value: 182.55 +/- 6.95 mg/dL); format: functional; in short: as §1
# [4] = system: Rattus norvegicus; assay: Antihyperglycemic activity in fasted hyperglycemic Wistar rat assessed as serum glucose level at 10 mg/kg, po measured 180 mins post dose by oral glucose tolerance test (reference value: 141.15 +/- 4.47 mg/dL); format: functional; in short: as §1
# [5] = system: Rattus norvegicus; assay: Insulin secretagogue activity in fasted hyperglycemic Wistar rat assessed as insulin level at 10 mg/kg, po measured 15 mins post dose by ELISA method (reference value: 2.84 +/- 0.002 ng/mL); format: functional
# [6] = system: Rattus norvegicus; assay: Insulin secretagogue activity in fasted hyperglycemic Wistar rat assessed as insulin level at 10 mg/kg, po measured 30 mins post dose by ELISA method (reference value: 0.75 +/- 0.007 ng/mL); format: functional
# [7] = system: Rattus norvegicus; assay: Insulin secretagogue activity in fasted hyperglycemic Wistar rat assessed as insulin level at 10 mg/kg, po measured 60 mins post dose by ELISA method (reference value: 0.59 +/- 0.004 ng/mL); format: functional
# [8] = system: Rattus norvegicus; assay: Insulin secretagogue activity in fasted hyperglycemic Wistar rat assessed as insulinogenic index ratio at 10 mg/kg, po by ELISA method (reference value: 0.66 ng/mg); format: functional
# In short: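 Serum insulin (ELISA) and glucose (glucose oxidase) were sampled from 0 to 60 min after oral glucose 4 g/kg plus compound 10 mg/kg gavage in fasted rats. Incremental areas under the curves were computed. Insulinogenic index = AUC insulin / AUC glucose over 0–60 min.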
# [9] = system: Rattus norvegicus; assay: Effect on glycogen content in skeletal muscle of fasted hyperglycemic Wistar rat assessed per gram of tissue at 10 mg/kg, po measured 3 hrs post dose (reference value: 8.6 +/- 1 mg/g of tissue); format: functional
# [10] = system: Rattus norvegicus; assay: Effect on glycogen content in liver of fasted hyperglycemic Wistar rat assessed per gram of tissue at 10 mg/kg, po measured 3 hrs post dose (reference value: 14.6 +/- 1.27 mg/g of tissue); format: functional
# [11] = system: Rattus norvegicus; assay: Toxicity in fasted hyperglycemic Wistar rat assessed as LDH level at 10 mg/kg, po by spectrophotometry based LDH release assay (reference value: 75.63 +/- 7.08 IU/L); format: organism-based; parameters: dose 10 mg/kg, route oral; conditions: in vivo
# [12] = Effect on glucose uptake in Wistar rat soleus muscle assessed per mg of protein at 1 uM by liquid scintillation counting based [14C]-2-deoxy-D-glucose uptake assay (reference value: 0.16 +/- 0.03 nmol glucose/mg protein); format: functional
# [13] = Effect on glucose uptake in Wistar rat soleus muscle assessed per mg of protein at 10 uM by liquid scintillation counting based [14C]-2-deoxy-D-glucose uptake assay (reference value: 0.16 +/- 0.03 nmol glucose/mg protein); format: functional
# [14] = system: Soleus muscle; assay: Stimulation of glucose uptake in Wistar rat soleus muscle assessed as glucose level per mg of protein at 100 uM by liquid scintillation counting based [14C]-2-deoxy-D-glucose uptake assay (reference value: 0.16 +/- 0.03 nmol glucose/mg protein); format: functional
# [15] = system: Soleus muscle; assay: Stimulation of glucose uptake in Wistar rat soleus muscle at 10 uM in presence of 100 nM PI-3K inhibitor wortmannin by liquid scintillation counting based [14C]-2-deoxy-D-glucose uptake assay; format: functional, tissue-based
# In short: (§2)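 Rat soleus in Krebs-Ringer bicarbonate (37 °C, O2/CO2 95:5, pH 7.4). Inhibitor or modulator (wortmannin 100 nM, H89, PMA 100 nM or cycloheximide) was present through a 30 min preincubation and a 60 min incubation, with or without compound. 14C-2-deoxy-D-glucose was added during incubation only. Uptake by scintillation counting normalised to Lowry protein; n=4 of 3 independent experiments.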
# [16] = system: Soleus muscle; assay: Stimulation of glucose uptake in Wistar rat soleus muscle at 10 uM in presence of 10 uM PKA inhibitor H89 by liquid scintillation counting based [14C]-2-deoxy-D-glucose uptake assay; format: functional, tissue-based; in short: as §2
# [17] = system: Soleus muscle; assay: Stimulation of glucose uptake in Wistar rat soleus muscle at 10 uM in presence of 100 nM PMA by liquid scintillation counting based [14C]-2-deoxy-D-glucose uptake assay; format: functional, tissue-based; in short: as §2
# [18] = system: Soleus muscle; assay: Stimulation of glucose uptake in Wistar rat soleus muscle at 10 uM in presence of 350 uM cycloheximide by liquid scintillation counting based [14C]-2-deoxy-D-glucose uptake assay; format: functional, tissue-based; in short: as §2
# [19] = system: Soleus muscle; assay: Stimulation of protein synthesis in Wistar rat soleus muscle at 10 uM by liquid scintillation counting based 1-[U-14C]leucine incorporation assay; format: functional, tissue-based
# In short: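 Soleus muscles from fasted rats were preincubated 30 min in Krebs-Ringer bicarbonate (O2/CO2 95:5, pH 7.4), then incubated 60 min with compound and L-[U-14C]leucine. The reaction was stopped with cold TCA (7% final). Incorporation was expressed as cpm/mg protein (Lowry); n=4 of 3 independent experiments.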
# [20] = system: Soleus muscle; assay: Increase in GLUT4 expression in Wistar rat soleus muscle at 20 uM after 60 mins by polyacrylamide gel electrophoresis and immunoblotting analysis; format: functional, tissue-based
# [21] = system: Soleus muscle; assay: Increase in GLUT4 expression in Wistar rat soleus muscle at 20 uM after 60 mins in presence of 350 uM cycloheximide by polyacrylamide gel electrophoresis and immunoblotting analysis; format: functional, tissue-based
# [22] = system: Soleus muscle; assay: Increase in GLUT4 expression in Wistar rat soleus muscle membranes at 10 uM after 60 mins by immunofluorescence analysis; format: functional, cell membranes
# In short: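 Soleus was taken after 60 min in vitro incubation, or 180 min after oral gavage at 10 mg/kg. Tissue was fixed in 4% paraformaldehyde, paraffin-embedded and cut at 5 µm, with citrate antigen retrieval. Sections were stained with mouse anti-GLUT4 (1:500, overnight) then Cy3 anti-mouse, with DAPI counterstain. GLUT4 distribution was assessed qualitatively.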
# [23] = system: Rattus norvegicus; assay: Increase in GLUT4 expression in soleus muscle membranes of Wistar rat at 10 mg/kg, po after 180 mins by immunofluorescence analysis; conditions: Membrane
# [24] = target: ATP-binding cassette sub-family C member 8 (Homo sapiens, UniProt Q09428); assay: Binding affinity to SUR1 (unknown origin)
# ATP-binding cassette sub-family C member 8, sequence (Q09428 whole entry): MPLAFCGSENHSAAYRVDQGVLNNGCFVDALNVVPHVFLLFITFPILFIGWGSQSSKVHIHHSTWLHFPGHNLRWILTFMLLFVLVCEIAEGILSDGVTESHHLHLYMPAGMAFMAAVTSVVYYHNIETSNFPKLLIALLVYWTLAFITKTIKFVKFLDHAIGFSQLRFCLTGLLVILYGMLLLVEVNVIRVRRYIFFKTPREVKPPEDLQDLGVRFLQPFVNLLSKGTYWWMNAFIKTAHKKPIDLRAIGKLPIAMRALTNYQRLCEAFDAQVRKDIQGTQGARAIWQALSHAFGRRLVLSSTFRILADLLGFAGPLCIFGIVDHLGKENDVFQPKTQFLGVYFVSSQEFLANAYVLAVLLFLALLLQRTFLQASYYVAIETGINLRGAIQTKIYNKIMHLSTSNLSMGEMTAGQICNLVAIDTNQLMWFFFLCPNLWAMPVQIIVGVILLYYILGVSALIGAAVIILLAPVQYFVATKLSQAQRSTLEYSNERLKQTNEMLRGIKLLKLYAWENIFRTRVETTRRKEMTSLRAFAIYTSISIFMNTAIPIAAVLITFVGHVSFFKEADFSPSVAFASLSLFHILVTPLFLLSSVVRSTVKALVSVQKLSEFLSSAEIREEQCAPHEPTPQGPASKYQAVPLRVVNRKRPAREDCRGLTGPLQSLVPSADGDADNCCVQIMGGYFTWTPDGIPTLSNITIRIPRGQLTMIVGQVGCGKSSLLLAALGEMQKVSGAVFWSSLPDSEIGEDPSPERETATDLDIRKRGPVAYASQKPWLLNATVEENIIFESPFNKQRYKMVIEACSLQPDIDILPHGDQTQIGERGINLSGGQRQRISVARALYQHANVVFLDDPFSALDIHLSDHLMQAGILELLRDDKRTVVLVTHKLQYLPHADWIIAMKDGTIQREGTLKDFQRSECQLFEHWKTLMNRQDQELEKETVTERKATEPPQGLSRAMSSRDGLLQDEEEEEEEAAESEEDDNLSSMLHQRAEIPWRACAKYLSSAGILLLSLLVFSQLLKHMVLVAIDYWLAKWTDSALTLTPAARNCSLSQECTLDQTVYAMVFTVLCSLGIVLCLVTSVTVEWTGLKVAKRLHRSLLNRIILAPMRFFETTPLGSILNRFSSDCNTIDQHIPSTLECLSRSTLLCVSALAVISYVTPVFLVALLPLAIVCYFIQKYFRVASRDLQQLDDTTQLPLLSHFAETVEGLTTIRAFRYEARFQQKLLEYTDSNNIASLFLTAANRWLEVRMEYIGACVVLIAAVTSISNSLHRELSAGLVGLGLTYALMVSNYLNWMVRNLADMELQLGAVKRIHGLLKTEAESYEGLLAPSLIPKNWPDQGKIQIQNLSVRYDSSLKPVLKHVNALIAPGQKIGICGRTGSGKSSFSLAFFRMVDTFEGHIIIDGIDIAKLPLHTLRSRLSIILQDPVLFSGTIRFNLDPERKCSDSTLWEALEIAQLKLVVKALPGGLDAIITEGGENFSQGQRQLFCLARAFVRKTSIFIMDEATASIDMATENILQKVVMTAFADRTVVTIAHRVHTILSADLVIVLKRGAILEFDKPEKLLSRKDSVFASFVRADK
Compound,Activity [1] [mg/dL],Activity [2] [mg/dL],Activity [3] [mg/dL],Activity [4] [mg/dL],Activity [5] [ng/mL],Activity [6] [ng/mL],Activity [7] [ng/mL],Ratio [8] [ng/mg],Activity [9] [mg],Activity [10] [mg],Activity [11] [IU/L],other results
COc1ccc(Cl)cc1C(=O)NCCc1ccc(S(=O)(=O)NC(=O)NC2CCCCC2)cc1 [GLYBURIDE],140.49,135.24,128.34,124.28,3.83,2.66,2.46,1.98,17.46,8.71,41.08,
COc1ccc(S(=O)(=O)NCCc2ccc(S(=O)(=O)NC(=O)Nc3cccc4ccccc34)cc2)cc1,155.68,156.4,157.9,143.6,,,,,,,,
O=S(=O)(NC(=S)Nc1ccccc1)c1ccc(CCNS(=O)(=O)c2cccs2)cc1,150.23,141.6,140.96,139.26,3.01,1.19,1.46,1.06,20.69,7.68,72.19,Activity [12]: 0.35 nmol; Activity [13]: 0.3 nmol; Activity [14]: 0.32 nmol; Activity [15]: inactive; Activity [16]: inactive; Activity [17]: inactive; Activity [18]: inactive; Activity [19]: Active; Activity [20]: Active; Activity [21]: inactive; Activity [22]: Active; Activity [23]: Active
CC1(C)C2CCC1(CS(=O)(=O)NCCc1ccc(S(=O)(=O)NC(=S)Nc3ccccc3)cc1)C(=O)C2 (stereo not given),151.58,160.61,149.03,149.35,,,,,,,,
COc1cc(NC(=O)CO[C@H]2O[C@H](CO)[C@@H](O)[C@H](O)[C@H]2O)c(Cl)cc1C(=O)NCCc1ccc(S(=O)(=O)NC(=O)NC2CCCCC2)cc1,,,,,,,,,,,,Kd [24]: 2.08 nM
O=S(=O)(NCCc1ccc(S(=O)(=O)NC(=S)Nc2ccccc2)cc1)c1ccc(F)cc1,148.8,165.7,165.3,146.4,,,,,,,,
Cc1ccc(S(=O)(=O)NCCc2ccc(S(=O)(=O)NC(=S)Nc3ccccc3)cc2)cc1,151.25,157.14,173.51,152.6,,,,,,,,
COc1cc(NC(C)=O)c(Cl)cc1C(=O)NCCc1ccc(S(=O)(=O)NC(=O)NC2CCCCC2)cc1,,,,,,,,,,,,Kd [24]: 0.38 nM
O=S(=O)(NCCc1ccc(S(=O)(=O)NC(=S)Nc2ccccc2)cc1)c1ccccc1,146.02,151.62,158.27,134.44,0.39,0.35,0.78,0.31,6.93,10.66,68.09,
O=S(=O)(NC(=S)Nc1ccccc1)c1ccc(CCNS(=O)(=O)c2cccc3cccnc23)cc1,147.97,160.22,140.08,139.63,2.26,1.36,0.6,0.84,9.93,11.33,71.3,
COc1ccc(S(=O)(=O)NCCc2ccc(S(=O)(=O)NC(=S)Nc3ccccc3)cc2)cc1,150.98,144.75,154.79,124.7,2.75,0.7,0.53,0.77,7.24,104.25,108.01,
CC(C)c1cc(C(C)C)c(S(=O)(=O)NCCc2ccc(S(=O)(=O)NC(=S)Nc3ccccc3)cc2)c(C(C)C)c1,149.51,168.72,152.76,142.08,,,,,,,,
COc1ccc(S(=O)(=O)NCCc2ccc(S(=O)(=O)NC(=S)Nc3ccc(Cl)cc3)cc2)cc1,141.45,158.69,151.74,139.54,2.69,0.71,0.52,0.72,28.51,69.35,73.92,
